# What was measured:
# [1] = test system: Meyerozyma guilliermondii; experiment: In vitro evaluation of minimum inhibitory concentration against Candida guilliermondii 26; assay type: functional
# In short: (§1)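 Stocks are 800 μg/mL in 50% ethanol. Each plate gets 10 μL of inoculum at 10^5 cfu/mL. Incubation at 25 °C, 48 h for yeasts and 120 h for dermatophytes and molds. Organisms are ATCC strains or clinical isolates.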
# Candida parapsilosis [2] = experiment: In vitro evaluation of minimum inhibitory concentration against Candida parapsilosis 61; assay type: functional; in short: as §1
# Candida tropicalis [3] = experiment: In vitro evaluation of minimum inhibitory concentration against Candida tropicalis 2.11; assay type: functional; in short: as §1
# Rattus norvegicus [4] = experiment: In vivo evaluation of antifungal activity against vaginal candidosis in rat at dose 0.25 mg/kg on 15th day; assay type: functional
# In short: (§2)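 Groups of 10 female Wistar rats given estradiol 25 mg/kg sc on day -5, infected intravaginally with C. albicans by sterile swab on day 0; infection confirmed on day 3 by swab culture (TSB, then Sabouraud agar). Oral dosing once daily on days 3, 4, 5; vehicle controls. Vaginal swabs cultured on days 10 and 15; read-out % cured (culture-negative).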
# Aspergillus flavus = experiment: In vitro evaluation of minimum inhibitory concentration against Aspergillus flavus 19; assay type: functional; in short: as §1
# Candida parapsilosis [5] = experiment: Evaluation of In vitro antifungal activity against Candida parapsilosis C74 by broth macro dilution method; assay type: functional; conditions: Lodderomyces parapsilosis
# In short: (§3)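 Yeast MIC and MFC by broth macrodilution per NCCLS M27-P in RPMI-1640 buffered with 0.165 M MOPS. Fluconazole in sterile water, other drugs in DMSO. C. parapsilosis ATCC 22019 is the reference strain in each run. MIC is the lowest concentration with turbidity ≤ the 80% inhibition standard. For MFC, 0.04 mL from clear tubes is plated on Sabouraud agar; MFC is the lowest concentration giving ≤1 colony.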
# Trichophyton benhamiae = experiment: In vitro evaluation of minimum inhibitory concentration against Trichophyton mentagrophytes 23; assay type: functional, Arthroderma benhamiae; in short: as §1
# Candida albicans [6] = experiment: Evaluation of […] antifungal activity against Candida albicans 60 by broth macro dilution method; assay type: functional; in short: as §3
# Rattus norvegicus [7] = experiment: In vivo evaluation of antifungal activity against vaginal candidosis in rat at dose 0.1 mg/kg on 10th day; assay type: functional
# In short: (§4)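 Groups of 10 female Wistar rats given estradiol 25 mg/kg sc on day -5, then vaginally inoculated with C. albicans on day 0. Infection is confirmed by culture of day-3 swabs. Compound is dosed orally once daily on days 3–5; controls get vehicle. Cure is scored by culture of vaginal swabs taken on days 10 and 15.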
# Candida albicans [8] = experiment: Evaluation of In vitro antifungal activity against Candida albicans 76 by broth macro dilution method; assay type: functional; in short: as §3
# Candida parapsilosis [9] = experiment: Evaluation of In vitro antifungal activity against Candida parapsilosis C292 by broth macro dilution method; assay type: functional; conditions: Lodderomyces parapsilosis; in short: as §3
# Candida albicans [10] = experiment: Evaluation of In vitro antifungal activity against Candida albicans ATCC 10231 by broth macro dilution method; assay type: functional; in short: as §3
# Aspergillus niger = experiment: In vitro evaluation of minimum inhibitory concentration against Aspergillus niger 18; assay type: functional; in short: as §1
# Candida tropicalis [11] = experiment: Evaluation of In vitro antifungal activity against Candida tropicalis 50 by broth macro dilution method; assay type: functional; in short: as §3
# Aspergillus fumigatus = experiment: In vitro evaluation of minimum inhibitory concentration against Aspergillus fumigatus 33; assay type: functional; in short: as §1
# Candida albicans [12] = experiment: In vivo evaluation of minimum inhibitory concentration against Candida albicans 60; assay type: functional
# In short: (§5)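 Broth macrodilution MIC following NCCLS M27-P, in RPMI-1640 buffered with 0.165 M MOPS. Fluconazole was dissolved in water and other drugs in DMSO. C. parapsilosis ATCC 22019 served as the reference strain in every run. MIC was the lowest concentration giving turbidity at or below the 80% inhibition standard.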
# Candida albicans [13] = experiment: Evaluation of In vitro antifungal activity against Candida albicans 406 by broth macro dilution method; assay type: functional; in short: as §3
# Pichia kudriavzevii [14] = experiment: Evaluation of In vitro antifungal activity against Candida krusei C64 by broth macro dilution method; assay type: functional; in short: as §3
# Rattus norvegicus [15] = experiment: In vivo evaluation of antifungal activity against vaginal candidosis in rat at dose 0.1 mg/kg on 15th day; assay type: functional; in short: as §4
# Pichia kudriavzevii [16] = experiment: In vitro evaluation of minimum inhibitory concentration against Candida krusei 70; assay type: functional; in short: as §1
# Candida albicans [17] = experiment: Evaluation of In vitro antifungal activity against Candida albicans C52 by broth macro dilution method; assay type: functional; in short: as §3
# Microsporum canis = experiment: In vitro evaluation of minimum inhibitory concentration against Microsporum canis 47; assay type: functional; in short: as §1
# [18] = test system: Meyerozyma guilliermondii; experiment: Evaluation of In vitro antifungal activity against Candida guilliermondii 26 by broth macro dilution method; assay type: functional; in short: as §3
# Mus musculus [19] = experiment: In vivo evaluation of % survival rate after peroral administration on 7th day at dose 0.5 mg/kg(as a water solution in (hydroxypropyl -beta-cyclodextrin)); assay type: functional; conditions: route oral
# In short: (§6)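 Groups of 10 male mice were infected iv with 0.2 mL of C. albicans at (2-8) × 10^7 cfu/mL. Oral doses were given at 1, 4 and 24 h post-infection. Vehicle-only controls were included, with at least 90% control mortality by day 3. Percent survival was recorded on days 3, 5, 7 and 9.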
# Kluyveromyces marxianus [20] = experiment: In vitro evaluation of minimum inhibitory concentration against Candida pseudotropicalis 13; assay type: functional; in short: as §1
# Candida albicans [21] = experiment: In vivo evaluation of minimum inhibitory concentration against Candida albicans 406; assay type: functional; in short: as §5
# Cryptococcus neoformans [22] = experiment: Evaluation of In vitro antifungal activity against Cryptococcus neoformans 87 by broth macro dilution method; assay type: functional; in short: as §3
# Candida albicans [23] = experiment: Evaluation of In vitro antifungal activity against Candida albicans 2.01 by broth macro dilution method; assay type: functional; in short: as §3
# Rhodotorula mucilaginosa = experiment: In vitro evaluation of minimum inhibitory concentration against Rhodotorula rubra 16; assay type: functional; in short: as §1
# Kluyveromyces marxianus [24] = experiment: Evaluation of In vitro antifungal activity against yeasts by broth macro dilution method; assay type: functional; in short: as §3
# Mus musculus [25] = experiment: In vivo evaluation of % survival rate after peroral administration on 7th day at dose 0.5 mg/kg; assay type: functional; conditions: route oral, 0.5 mg/kg
# Candida albicans [26] = experiment: Evaluation of In vitro antifungal activity against Candida albicans 60 by broth macro dilution method
# Cryptococcus neoformans [27] = experiment: Evaluation of In vitro antifungal activity against Cryptococcus neoformans 74 by broth macro dilution method; assay type: functional; in short: as §3
# Candida parapsilosis [28] = experiment: Evaluation of In vitro antifungal activity against Candida parapsilosis ATCC 22019 by broth macro dilution method; assay type: functional; conditions: Lodderomyces parapsilosis; in short: as §3
# Candida albicans [29] = experiment: Evaluation of In vitro antifungal activity against Candida albicans C56 by broth macro dilution method; assay type: functional; in short: as §3
# Mus sp. [30] = experiment: In vivo evaluation of % survival rate after peroral administration on 9th day at dose 0.5 mg/kg; assay type: functional; conditions: route oral, 0.5 mg/kg
# Mus musculus [31] = experiment: In vivo evaluation of % survival rate after peroral administration on 5th day at dose 0.5 mg/kg(as a water solution in (hydroxypropyl -beta-cyclodextrin)); assay type: functional; conditions: route oral; in short: as §6
# Candida tropicalis [32] = experiment: Evaluation of In vitro antifungal activity against Candida tropicalis 2.11 by broth macro dilution method; assay type: functional; in short: as §3
# Kluyveromyces marxianus [33] = experiment: Evaluation of In vitro antifungal activity against Candida pseudotropicalis ATCC 28838 by broth macro dilution method; assay type: functional; in short: as §3
# Candida albicans [34] = experiment: Evaluation of In vitro antifungal activity against Candida albicans 31 by broth macro dilution method; assay type: functional; in short: as §3
# Candida parapsilosis [35] = experiment: Evaluation of In vitro antifungal activity against Candida parapsilosis 2.07 by broth macro dilution method; assay type: functional; conditions: Lodderomyces parapsilosis; in short: as §3
# Mus sp. [36] = experiment: In vivo evaluation of % survival rate after peroral administration on 9th day at dose 1 mg/kg; assay type: functional; conditions: route oral, 1 mg/kg
# Nakaseomyces glabratus [37] = experiment: In vitro evaluation of minimum inhibitory concentration against Torulopsis glabrata 78; assay type: functional; in short: as §1
# Mus musculus [38] = experiment: In vivo evaluation of % survival rate after peroral administration on 9th day at dose 0.5 mg/kg(as a water solution in (hydroxypropyl -beta-cyclodextrin)); assay type: functional; conditions: route oral; in short: as §6
# Mus musculus [39] = experiment: In vivo evaluation of % survival rate after peroral administration on 3rd day at dose 0.5 mg/kg(as a water solution in (hydroxypropyl -beta-cyclodextrin)); assay type: functional; conditions: route oral; in short: as §6
# Candida albicans [40] = experiment: In vitro evaluation of minimum inhibitory concentration against Candida albicans 76; assay type: functional; in short: as §1
# Nakaseomyces glabratus [41] = experiment: Evaluation of In vitro antifungal activity against Torulopsis glabrata 78 by broth macro dilution method; assay type: functional; in short: as §3
# Trichophyton rubrum = experiment: IIn vitro evaluation of minimum inhibitory concentration against Trichophyton rubrum 90; assay type: functional; in short: as §1
# Candida parapsilosis [42] = experiment: Evaluation of In vitro antifungal activity against Candida parapsilosis ATCC 141095 by broth macro dilution method; assay type: functional; conditions: Lodderomyces parapsilosis; in short: as §3
# Rattus norvegicus [43] = experiment: In vivo evaluation of antifungal activity against vaginal candidosis in rat at dose 0.25 mg/kg on 10th day; assay type: functional; in short: as §2
# Pichia kudriavzevii [44] = experiment: Evaluation of In vitro antifungal activity against Candida krusei 70 by broth macro dilution method; assay type: functional; in short: as §3
compound,measurement,setting,value
C[C@H]1N(C(=O)c2ccc(C(F)(F)F)cc2)CCO[C@@]1(Cn1cncn1)c1ccc(F)cc1F (stereo in doubt; (-)-41),MIC,[1],20 µg/mL
same,MIC,Candida parapsilosis [2],10 µg/mL
same,MIC,Candida tropicalis [3],40 µg/mL
same,Cure rate,Rattus norvegicus [4],60%
same,MIC,Aspergillus flavus,40 µg/mL
same,MFC,Candida parapsilosis [5],8 µg/mL
same,MIC,Candida parapsilosis [5],0.5 µg/mL
same,MIC,Trichophyton benhamiae,40 µg/mL
same,MIC,Candida albicans [6],0.25 µg/mL
same,Cure rate,Rattus norvegicus [7],10%
same,MFC,Candida albicans [8],> 64 µg/mL
same,MIC,Candida albicans [8],0.125 µg/mL
same,MFC,Candida parapsilosis [9],> 64 µg/mL
same,MIC,Candida parapsilosis [9],2 µg/mL
same,MFC,Candida albicans [10],> 64 µg/mL
same,MIC,Candida albicans [10],0.25 µg/mL
same,MIC,Aspergillus niger,80 µg/mL
same,MFC,Candida tropicalis [11],> 64 µg/mL
same,MIC,Candida tropicalis [11],16 µg/mL
same,MIC,Aspergillus fumigatus,40 µg/mL
same,MIC,Candida albicans [12],0.31 µg/mL
same,MFC,Candida albicans [13],> 64 µg/mL
same,MIC,Candida albicans [13],0.25 µg/mL
same,MFC,Pichia kudriavzevii [14],> 64 µg/mL
same,MIC,Pichia kudriavzevii [14],32 µg/mL
same,Cure rate,Rattus norvegicus [15],20%
same,MIC,Pichia kudriavzevii [16],40 µg/mL
same,MFC,Candida albicans [17],> 64 µg/mL
same,MIC,Candida albicans [17],0.125 µg/mL
same,MIC,Microsporum canis,20 µg/mL
same,MFC,[18],> 64 µg/mL
same,MIC,[18],8 µg/mL
same,survival at 0.5 mg/kg,Mus musculus [19],60%
same,MIC,Kluyveromyces marxianus [20],40 µg/mL
same,MIC,Candida albicans [21],0.15 µg/mL
same,MFC,Cryptococcus neoformans [22],> 64 µg/mL
same,MIC,Cryptococcus neoformans [22],2 µg/mL
same,MFC,Candida albicans [23],> 64 µg/mL
same,MIC,Candida albicans [23],0.25 µg/mL
same,MIC,Rhodotorula mucilaginosa,5 µg/mL
same,MIC,Kluyveromyces marxianus [24],0.125 µg/mL
same,Survival,Mus musculus [25],70%
same,MFC,Candida albicans [26],> 64 µg/mL
same,MFC,Cryptococcus neoformans [27],0.25 µg/mL
same,MIC,Cryptococcus neoformans [27],0.125 µg/mL
same,MFC,Candida parapsilosis [28],4 µg/mL
same,MIC,Candida parapsilosis [28],2 µg/mL
same,MFC,Candida albicans [29],> 64 µg/mL
same,MIC,Candida albicans [29],0.125 µg/mL
same,Survival,Mus sp. [30],40%
same,survival at 0.5 mg/kg,Mus musculus [31],100%
same,MFC,Candida tropicalis [32],> 64 µg/mL
same,MIC,Candida tropicalis [32],4 µg/mL
same,MFC,Kluyveromyces marxianus [33],32 µg/mL
same,MFC,Candida albicans [34],> 64 µg/mL
same,MIC,Candida albicans [34],0.125 µg/mL
same,MFC,Candida parapsilosis [35],> 64 µg/mL
same,MIC,Candida parapsilosis [35],1 µg/mL
same,Survival,Mus sp. [36],70%
same,MIC,Nakaseomyces glabratus [37],10 µg/mL
same,survival at 0.5 mg/kg,Mus musculus [38],30%
same,survival at 0.5 mg/kg,Mus musculus [39],100%
same,MIC,Candida albicans [40],1.25 µg/mL
same,MFC,Nakaseomyces glabratus [41],> 64 µg/mL
same,MIC,Nakaseomyces glabratus [41],16 µg/mL
same,MIC,Trichophyton rubrum,10 µg/mL
same,MFC,Candida parapsilosis [42],> 64 µg/mL
same,MIC,Candida parapsilosis [42],32 µg/mL
same,Cure rate,Rattus norvegicus [43],40%
same,MFC,Pichia kudriavzevii [44],> 64 µg/mL
same,MIC,Pichia kudriavzevii [44],32 µg/mL

# Source: ChEMBL document CHEMBL1128448, “Synthesis and antifungal activity of new azole derivatives containing an N-acylmorpholine ring” (1995)
